VIM-2 inhibitor: VIM-2 metallo-beta-lactamase inhibitors, primary screen, biochemical, epi-absorbance readout, Pseudomonas aeruginosa enzyme; inhibition, % at 5.6 µM; 290,000 tested, 0.89% active; purified VIM-2, nitrocefin hydrolysis, epi-absorbance fluorescence;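 active means inhibition above the mean of all tested compounds plus 3 SD, cutoff set per screening run, cut at about 7.5% in these data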;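 further: red hydrolysis product quenches plate fluorescence so inhibitors raise well fluorescence; 0% = enzyme with DMSO and 100% = DMSO without enzyme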
Mdm2 MdmX PPI: inhibitors of human Mdm2-MdmX association, primary screen, cell-based, luminescence, split luciferase, SaOS-2, uHTS; SaOS-2 split-luciferase Mdm2/MdmX complementation; inhibition, % at 8 µM; 330,000 tested, 3% active; AID 485346, 2010;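 active means inhibition of at least 50% at 8 µM in the primary screen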
aSyn 5UTR inh: MLPCN primary screen, SNCA 5' untranslated region; 300,000 tested, 0.82% active; alpha-synuclein 5'UTR reporter, inhibitor activity; inhibition, % (tested at 7.5 µM); in the data active means inhibition above about 60%;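 further: H4 neuroglioblastoma cells stably carrying SNCA 5'UTR luciferase fusion; 0% = DMSO wells and 100% = positive control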
Jurkat NFkB inh: inhibitors of induced NF-kB luciferase reporter, primary screen, TCR NF-kB activation inhibitor project, cell-based, luminescence, uHTS | inhibition, % at 4 µM | 330,000 tested, 0.53% active | AID 435003, 2010 | Jurkat, PMA/ionomycin-induced NF-kB luciferase reporter; in the data active means inhibition above about 50%
697 NFkB inh: inhibitors of PMA/ionomycin-induced NF-kB reporter, 697 cells, primary screen, B-cell NF-kB inhibitor project, cell-based, luminescence, uHTS | AID 435022, 2010 | 330,000 tested, 0.33% active | inhibition, % at 4 µM | 697 B-cell NF-kB luciferase reporter, 16 h; in the data active means inhibition above about 35%
IMP-1 inhibitor: IMP-1 metallo-beta-lactamase inhibitors, primary screen, biochemical, epi-absorbance readout, Pseudomonas aeruginosa enzyme. metallo-beta-lactamase IMP-1 (Pseudomonas aeruginosa). purified IMP-1, nitrocefin hydrolysis, epi-absorbance fluorescence. inhibition, % at 5.6 µM. 290,000 tested, 0.45% active. AID 1556, 2009;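 active means inhibition above the mean plus 3 SD of all compounds in the same screening run, cut at about 4.5% in these data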;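 further: 0% = IMP-1 with DMSO and 100% = DMSO wells lacking enzyme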
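System – purified recombinant IMP-1 beta-lactamase · Input – IMP-1 dispensed at 0.2 nM · Timing – 15 min preincubation plus 25 min reaction at 25 °C · Signal – Epi-absorbance fluorescence, 480 nm excitation, 530 nm emission · Measure – percent IMP-1 inhibition derived from blank-referenced optical density · Controls – Enzyme-plus-DMSO low control, enzyme-free DMSO high control · Replication – singlicate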
Mdm2 MdmX conf: Mdm2-MdmX complex disruptors, retested hits, confirmation, luminescence, single concentration; shares compounds with Mdm2 MdmX PPI; Mdm2-MdmX binding, luminescent assay; inhibition, % at 8 µM; 10,000 tested, 55% active; in the data active means inhibition above about 40%
FLuc counter: full-length luciferase signal inhibition, confirmation, counter-screen for Mdm2/MdmX interaction inhibitor project, cell-based, single concentration, SaOS-2; shares compounds with Mdm2 MdmX PPI; SaOS-2 full-length luciferase counterscreen, luminescence; inhibition, % at 8 µM; 6,200 tested, 77% active; AID 504607, 2011;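 active means mean inhibition at 8 µM reaching about 37%, which flags the compound as non-specific, limit read from the data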;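 further: p53-null SaOS-2 cells with luciferase driven by a doxycycline-inducible promoter; compound on cells about two nights before reading with doxycycline added after day one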
Starred values were filed as active, the others as inactive; nt = not tested or not shown. Shown are actives, neighbours in structure and some others; about 4.7% of the full set was active somewhere.

SMILES | VIM-2 inhibitor | Mdm2 MdmX PPI | aSyn 5UTR inh | Jurkat NFkB inh | 697 NFkB inh | IMP-1 inhibitor | Mdm2 MdmX conf | FLuc counter
Cc1ccc(C)c(SCC(=O)OC/C(O)=C(\C#N)c2nc3ccccc3[nH]2)c1 | 3 | nt | -52 | nt | nt | -3 | nt | nt
O=c1cc(-c2c(F)c(F)c(F)c(F)c2F)oc2ccccc12 | -2 | 96* | -39 | 7 | 6 | -6 | 10 | nt
O=C(NC1CCCC1)c1cnn2c(C(F)(F)F)cc(-c3ccc4c(c3)OCO4)nc12 | -1 | 62* | 33 | 0 | -26 | 0 | 23 | nt
CC1CCc2[nH]c3ccc(C(=O)N4CCCC(C(F)(F)F)C4)cc3c2C1 (configuration not stated) | nt | 15 | 2 | -4 | -1 | nt | nt | nt
COc1ccc(C(=O)OCC(=O)Nc2sccc2C(N)=O)cc1OC | 0 | -10 | -12 | -5 | -18 | -2 | nt | nt
COc1cccc(Nc2nn3c(=O)c4ccccc4nc3s2)c1 | nt | -81 | nt | -102 | -80 | nt | nt | nt
O=C(/C=C/c1ccco1)N1CCN(C/C=C/c2ccccc2)CC1 | 0 | 21 | 3 | 3 | -19 | 1 | nt | nt
CCCCCCc1cc2cc(S(=O)(=O)c3ccc(F)c(Cl)c3)c(=O)oc2cc1O | -2 | 98* | 37 | 27 | -19 | -3 | 92* | 28
COc1ccccc1-c1cc(C(=O)N/N=C/c2cccs2)c2ccccc2n1 | -3 | 66* | 26 | -4 | -181 | 0 | 35 | nt
CCOC(=O)N1CCN(C(=O)c2cc(-c3ccncc3)nc3ccccc23)CC1 | nt | 57* | -6 | 47 | -8 | nt | 66* | 55*
CN(Cc1ccco1)C(=O)c1ccc(S(=O)(=O)N2CCCCCC2)cc1 | nt | -3 | nt | 2 | 20 | nt | nt | nt
CCOC(=O)c1c(NC(C)=O)sc2c(OCC(O)CN(CC)CC)c(Br)ccc12 (configuration not stated) | 9.3* | 85* | -11 | 10 | -15 | -2 | 28 | nt
O=C(O)CC(c1ccccc1)N1C(=O)c2ccccc2C1=O (configuration not stated) | nt | 7 | -25 | -3 | 19 | nt | nt | nt
Cc1cc2oc(=O)cc(CN3CCCCC3)c2cc1C | 2 | -25 | 36 | 9 | 10 | 0 | nt | nt
CCC(C)[C@H](NC(=O)[C@H](Cc1ccccc1)n1c(=O)[nH]c2ccccc2c1=O)C(=O)N1CCC[C@@H]1C(=O)O (some centres not stated) | 0 | -29 | 4 | -8 | 1 | -2 | nt | nt
C[C@@H]1CN([C@H](C)CO)C(=O)Cc2cc(NC(=O)Nc3ccccc3)ccc2O[C@@H]1CN(C)Cc1ccc2c(c1)OCO2 | nt | 53* | nt | -14 | -2 | nt | 18 | nt
Cc1ccc(-c2nc3sc4c(c3c(=O)n2N)CC(C)(C)OC4)cc1 | -2 | -14 | -30 | -28 | -38 | -3 | nt | nt
Cc1ccc(C)c(NC(=O)CN2C(=O)CC(C)S(=O)(=O)c3ccccc32)c1 (configuration not stated) | -2 | 9 | -24 | 1 | -22 | 0 | nt | nt
O=C(Nc1ccccc1N1CCCCC1)c1ccc(-c2cc(Cl)ccc2Cl)o1 | nt | 50* | 20 | 12 | -3 | nt | -14 | nt
CC(=O)n1c2c(c3ccccc31)OC(N)=C(C#N)C2c1ccc(C(C)C)cc1 (configuration not stated) | -2 | 59* | -118 | -13 | -234 | 0 | 66* | 131*
CC[C@H](C)Cc1cn([C@@H](CCCN=C(NC(=O)OC(C)(C)C)NC(=O)OC(C)(C)C)C(=O)NCCCCCCCCCCC(=O)N2CCN(C(=O)OC(C)(C)C)CC2)nn1 | nt | 66* | 17 | 30 | -26 | nt | 32 | nt
Cc1ccc(NC(=O)Nc2nnc(CSCCOc3ccc(Cl)cc3)s2)cc1 | -2 | -28 | -9 | 20 | -2 | 0 | nt | nt
CC(CN)(NS(=O)(=O)c1ccccc1)c1ccccc1 (configuration not stated) | 1 | 19 | -1 | -1 | 11 | 1 | nt | nt
CC[N+](CC)(CC=C(C)C)CC(=O)OC | -3 | 4 | 16 | -5 | 7 | -2 | nt | nt
CCCCNc1c(-c2ccc(OC)c(Sc3ccc(OC)cc3)c2)nc2ccccn12 | nt | 94* | -2 | -4 | -24 | nt | 40 | 65*
SMILES | VIM-2 inhibitor | Mdm2 MdmX PPI | aSyn 5UTR inh | Jurkat NFkB inh | 697 NFkB inh | IMP-1 inhibitor | Mdm2 MdmX conf | FLuc counter
Cc1nn2c(NCc3ccccn3)cc(C(C)C)nc2c1-c1ccccc1 | -2 | 64* | 32 | -16 | 7 | -2 | 41* | 29
CN1CCN(Cc2c(O)ccc3cc(Br)ccc23)CC1 | -2 | 51* | -30 | -10 | 5 | -3 | 8 | nt
COc1ccc(C(=O)Cn2c(C(=O)/C=C/c3ccccc3)nc3ccccc32)cc1 | 1 | 72* | -55 | -2 | 0 | 0 | 46* | 61*
Cc1cc(C)c2cc(C#N)c(SCC(=O)Nc3ccc4c(c3)OCO4)nc2c1 | -3 | 80* | -13 | 4 | 20 | -2 | 5 | nt
O=C1Cc2cc(NS(=O)(=O)c3cc(F)ccc3F)cc3c2N1CCC3 | nt | 6 | 0 | -1 | 3 | nt | nt | nt
CC(=O)NC(c1ccccc1)c1cc(Cl)c2cccnc2c1O (configuration not stated) | 0 | 77* | 42 | 0 | -35 | -2 | 64* | 15
CCN(c1ccccc1)S(=O)(=O)c1cccc(C(=O)NCCOc2ccccc2OC)c1 | nt | 26 | nt | 22 | -15 | nt | nt | nt
CC(=O)c1ccc(-c2cccc(-c3cc(=O)oc4ccc(C(C)(C)C)cc34)c2)cc1 | nt | 24 | nt | nt | -4 | nt | nt | nt
O=C(c1ccc2c(=O)n3c(nc2c1)CCCCC3)N1CCN(c2ccccc2)CC1 | -1 | 20 | 16 | -6 | -8 | -2 | nt | nt
CN(C)c1ccc(C2CNC(c3ccc(Cl)c([N+](=O)[O-])c3)c3[nH]c4ccccc4c32)cc1 (configuration not stated) | -3 | 54* | -1 | 17 | 4 | -2 | 29 | 62*
Cc1ccc2oc(=O)cc(/C=C/c3ccccc3)c2c1 | -4 | 5 | 22 | -12 | -25 | -1 | nt | nt
COc1ccc(C(CCNC(C)c2ccccc2)c2ccc(F)cc2)cc1 (configuration not stated) | 0 | 73* | 4 | 7 | -5 | -2 | 32 | nt
COC(=O)c1cc(=O)n(CCc2ccccc2F)c(=Nc2ccc(F)c(Cl)c2)s1 | -2 | 73* | -47 | 14 | 4 | -3 | 13 | nt

Source: PubChem BioAssay
